The source of these data is the M2OR odorant receptor database.

Common to all, as to settings: stereoisomer not certain
For one experiment, the target named is T1, OR2J2 (Homo sapiens) (UniProt O76002).
T1 sequence (whole entry): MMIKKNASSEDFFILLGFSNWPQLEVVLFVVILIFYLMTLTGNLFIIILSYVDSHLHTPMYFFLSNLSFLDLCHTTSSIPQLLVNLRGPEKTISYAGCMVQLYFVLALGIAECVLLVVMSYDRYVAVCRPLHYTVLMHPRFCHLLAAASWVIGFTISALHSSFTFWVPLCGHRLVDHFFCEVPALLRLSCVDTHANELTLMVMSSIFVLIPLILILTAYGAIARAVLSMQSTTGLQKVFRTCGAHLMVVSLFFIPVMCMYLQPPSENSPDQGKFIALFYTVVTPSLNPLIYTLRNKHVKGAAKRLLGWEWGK
The method in brief:
(§1)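 Each entry records the cell line, G-protein, co-transfected protein and tags used. Methods varied with the source, often transient luciferase assays in mammalian cell lines. A receptor–molecule pair is called responsive (active) if the original authors judged its signal statistically different from baseline and non-responsive (inactive) otherwise.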

Another experiment addresses T2, OR2J1 (Homo sapiens) (UniProt Q9GZK6).
T2 sequence (whole entry): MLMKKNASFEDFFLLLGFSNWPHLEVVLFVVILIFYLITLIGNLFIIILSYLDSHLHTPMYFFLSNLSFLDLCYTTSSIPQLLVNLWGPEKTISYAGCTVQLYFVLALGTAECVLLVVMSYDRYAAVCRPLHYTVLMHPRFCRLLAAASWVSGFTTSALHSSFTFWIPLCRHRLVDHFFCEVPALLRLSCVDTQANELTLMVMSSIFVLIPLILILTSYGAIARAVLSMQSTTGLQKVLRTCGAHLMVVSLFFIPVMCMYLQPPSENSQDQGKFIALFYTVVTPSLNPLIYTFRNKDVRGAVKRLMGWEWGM
The method in brief: as §1

For the next experiment, the target named is T3, OR2J3 (Homo sapiens) (UniProt O76001).
T3 sequence (whole entry): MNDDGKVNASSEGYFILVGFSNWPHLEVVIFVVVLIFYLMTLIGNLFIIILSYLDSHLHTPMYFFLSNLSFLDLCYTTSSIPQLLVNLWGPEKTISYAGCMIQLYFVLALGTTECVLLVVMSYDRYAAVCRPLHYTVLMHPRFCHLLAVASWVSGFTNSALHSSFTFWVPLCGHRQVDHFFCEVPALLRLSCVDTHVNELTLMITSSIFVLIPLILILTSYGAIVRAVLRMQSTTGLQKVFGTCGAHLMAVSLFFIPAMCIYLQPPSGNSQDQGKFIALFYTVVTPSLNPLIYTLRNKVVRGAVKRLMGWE
A digest of the protocol: as §1

For a further experiment, the target named is T4, OR2K2 (Homo sapiens) (UniProt Q8NGT1).
T4 sequence (whole entry): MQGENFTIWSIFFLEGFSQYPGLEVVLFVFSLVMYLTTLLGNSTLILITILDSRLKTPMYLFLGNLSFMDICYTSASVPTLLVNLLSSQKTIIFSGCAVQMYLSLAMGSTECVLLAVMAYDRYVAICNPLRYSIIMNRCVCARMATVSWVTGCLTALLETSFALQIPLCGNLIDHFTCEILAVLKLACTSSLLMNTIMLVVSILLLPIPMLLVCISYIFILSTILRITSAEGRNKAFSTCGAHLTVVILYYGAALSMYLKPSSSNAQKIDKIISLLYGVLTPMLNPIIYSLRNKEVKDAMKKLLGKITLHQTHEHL
A digest of the protocol:
as §1

The next experiment deals with T5, OR2H2.
T5 sequence (whole entry): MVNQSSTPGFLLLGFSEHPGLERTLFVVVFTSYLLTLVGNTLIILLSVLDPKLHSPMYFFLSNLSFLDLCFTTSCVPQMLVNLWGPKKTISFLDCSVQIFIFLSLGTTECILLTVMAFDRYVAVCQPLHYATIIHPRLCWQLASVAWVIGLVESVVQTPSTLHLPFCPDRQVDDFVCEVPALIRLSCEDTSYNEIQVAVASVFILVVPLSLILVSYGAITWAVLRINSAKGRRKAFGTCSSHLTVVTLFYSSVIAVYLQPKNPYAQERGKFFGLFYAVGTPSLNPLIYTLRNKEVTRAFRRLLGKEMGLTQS
A digest of the protocol:
as §1

The subject of a further experiment is T6, OR2J1 L14I V182A.
T6 sequence (whole entry): T2 sequence (whole entry) with L14I, V182A
The method in brief:
as §1

The next experiment deals with T7, OR2J2.
T7 sequence (whole entry): T1 sequence (whole entry) with H74Y, A111T, A146V, A218T
A digest of the protocol:
as §1

The test system of another experiment is T8, OR2J3.
T8 sequence (whole entry): T3 sequence (whole entry) with V228I, I261M
A digest of the protocol:
as §1

Experiment [1] deals with OR2J1. A digest of the protocol: as §1
Experiment [2] deals with OR2J1. The method in brief: as §1
Target sequence in this assay (as listed by the source): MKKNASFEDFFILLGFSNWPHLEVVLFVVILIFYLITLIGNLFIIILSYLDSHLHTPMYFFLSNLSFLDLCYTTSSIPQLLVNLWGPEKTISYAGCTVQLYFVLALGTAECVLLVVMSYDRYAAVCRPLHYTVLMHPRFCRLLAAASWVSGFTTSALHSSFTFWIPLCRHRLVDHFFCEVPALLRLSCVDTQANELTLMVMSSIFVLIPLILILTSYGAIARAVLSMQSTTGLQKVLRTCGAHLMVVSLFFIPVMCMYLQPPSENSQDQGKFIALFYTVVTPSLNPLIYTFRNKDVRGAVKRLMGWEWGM
The source holds these as a separate data set.

Substitutions are numbered along the chain they refer to.

As for `CCCCCO`, in the experiment with OR2J2 (Homo sapiens), the “odorant receptor agonist call” value was “inactive”.

For the molecule `CCCCOC=O`, in the experiment with OR2J2 (Homo sapiens), the “odorant receptor agonist call” value is “inactive”.

As for `CC(C)=CCCC(C)=CCO`, the “odorant receptor agonist call” value with OR2J2 (Homo sapiens) was “inactive”.

Take `CC(CO)CS` (stereo not drawn): the “odorant receptor agonist call” value with OR2J1 (Homo sapiens), with OR2J2 (Homo sapiens), with OR2J3 (Homo sapiens) and with OR2K2 (Homo sapiens) was “inactive” each time.

Consider `CCC(S)C(C)CO` (stereo not drawn), for which the “odorant receptor agonist call” value with OR2J1 (Homo sapiens), with OR2J2 (Homo sapiens), with OR2J3 (Homo sapiens) and with OR2K2 (Homo sapiens) was “inactive” throughout.

For `CCCCCCCCO`, in the experiment with OR2J2 (Homo sapiens), the “odorant receptor agonist call” value was “active”.

Regarding `CC1CCCCCCCCCCCCC(=O)C1` (stereo not drawn), the “odorant receptor agonist call” value in the experiment with OR2J1 (Homo sapiens), in the experiment with OR2J2 (Homo sapiens), with OR2J3 (Homo sapiens) and with OR2K2 (Homo sapiens) was “inactive” in each case.

For `CCC1OC(C)=C(O)C1=O` (stereo not drawn), the “odorant receptor agonist call” value in the experiment with OR2H2, in the experiment with OR2J1 (Homo sapiens), in the experiment on OR2J1 L14I V182A, with OR2J2, in the experiment with OR2J3 (Homo sapiens) and in the experiment on OR2J3 was “inactive” throughout. Further, the “odorant receptor agonist call” value with OR2K2 (Homo sapiens) is “inactive”.

Consider `CC1=NC(C)C(C)S1` (stereo not drawn), for which the “odorant receptor agonist call” value in the experiment on OR2H2, with OR2J1 (Homo sapiens), in the experiment on OR2J1 L14I V182A, in the experiment with OR2J2, with OR2J3 (Homo sapiens) and with OR2J3 was “inactive” in each case. Also, in the experiment with OR2K2 (Homo sapiens), the “odorant receptor agonist call” value was “inactive”.

For `CCCCC(S)C(C)CO` (stereo not drawn), the “odorant receptor agonist call” value in the experiment with OR2J1 (Homo sapiens), with OR2J2 (Homo sapiens), in the experiment with OR2J3 (Homo sapiens) and with OR2K2 (Homo sapiens) was “inactive” throughout.

For the molecule `COc1cc(C(=O)O)ccc1O`, the “odorant receptor agonist call” value in the experiment with OR2J2 (Homo sapiens) is “inactive”.

Regarding `CCCCCC(=O)C(C)C(C)=O` (stereo not drawn), the “odorant receptor agonist call” value with OR2J1 (Homo sapiens), in the experiment with OR2J2 (Homo sapiens), with OR2J3 (Homo sapiens) and with OR2K2 (Homo sapiens) was “inactive” in each case.

With `O=C1Cc2ccccc2O1`, the “odorant receptor agonist call” value with OR2J2 (Homo sapiens) was “inactive”.

Take `O=c1ccc2ccccc2o1`: the “odorant receptor agonist call” value in the experiment on OR2J1 [1] was “inactive”. In addition, the “odorant receptor agonist call” value with OR2J2 (Homo sapiens) is “active”.

Regarding `CCCCCCCCCCO`, the “odorant receptor agonist call” value with OR2J2 (Homo sapiens) is “active”.

For the molecule `CCCCCC(S)C(C)CO` (stereo not drawn), the “odorant receptor agonist call” value with OR2J1 (Homo sapiens), with OR2J2 (Homo sapiens), with OR2J3 (Homo sapiens) and with OR2K2 (Homo sapiens) was “inactive” throughout.

Regarding `CCCC(C)=CC(=O)O`, the “odorant receptor agonist call” value with OR2J1 [2] and with OR2J1 [1] was “inactive” throughout.

Regarding `CCCCC(C)=O`, in the experiment with OR2J2 (Homo sapiens), the “odorant receptor agonist call” value is “inactive”.

Regarding `CCCCCCO`, the “odorant receptor agonist call” value with OR2J2 (Homo sapiens) was “inactive”.

On to `CCC1OC(=O)C(O)=C1C` (stereo not drawn), for which the “odorant receptor agonist call” value in the experiment on OR2H2, with OR2J1 (Homo sapiens), in the experiment with OR2J1 L14I V182A, with OR2J2, in the experiment with OR2J3 (Homo sapiens) and in the experiment on OR2J3 was “inactive” throughout. Further, the “odorant receptor agonist call” value with OR2K2 (Homo sapiens) was “inactive”.

`CC(=O)Oc1ccccc1`: in the experiment with OR2J2 (Homo sapiens), the “odorant receptor agonist call” value is “inactive”.

As for `CC1=C(O)C(=O)C(C)O1` (stereo not drawn), the “odorant receptor agonist call” value in the experiment on OR2H2, in the experiment with OR2J1 (Homo sapiens), with OR2J1 L14I V182A, with OR2J2, in the experiment with OR2J3 (Homo sapiens) and with OR2J3 was “inactive” in each case. The “odorant receptor agonist call” value in the experiment with OR2K2 (Homo sapiens) was “inactive”.

On to `CC1=C(O)C(=O)OC1C` (stereo not drawn), for which the “odorant receptor agonist call” value in the experiment with OR2H2, in the experiment with OR2J1 (Homo sapiens), in the experiment with OR2J1 L14I V182A, in the experiment on OR2J2, with OR2J3 (Homo sapiens) and with OR2J3 was “inactive” in each case. For the same molecule, in the experiment with OR2K2 (Homo sapiens), the “odorant receptor agonist call” value is “inactive”.
